Assay results: ChEMBL document CHEMBL3763127, “Design, synthesis and biological evaluation of novel asperphenamate derivatives” (Eur J Med Chem, 2016)
The source made the active and inactive calls. The calls are words filed in the database; no cut-off is given here.

Experiments:
[1] = test system: MCF7; test: Induction of autophagy in human MCF7 cells assessed as increase in LC3-2 level at 5 to 10 uM after 48 hrs by Western blot analysis; format: functional, cell-based
Method in brief: (§1)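 Cells were treated with or without compound for 48 h: MCF-7 at 5 and 10 µM, HeLa and BEL-7402 at 20 and 40 µM. Total protein (10 µg) in SDS sample buffer (pH 6.8) was run on 8–15% SDS-PAGE and transferred to PVDF. LC3-I/LC3-II were probed with HRP secondary antibody and ECL detection. The assay was repeated at least three times.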

[2] = test system: MCF7; test: Induction of autophagy in human MCF7 cells assessed as increase in autophagosome formation at 5 and 10 uM after 72 hrs by AO staining-based fluorescence microscopic analysis; format: functional, cell-based
Method in brief: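 Cells in RPMI 1640/10% FBS were exposed to compound or 0.1% DMSO for 72 h: MCF-7 at 5 and 10 µM, HeLa and BEL-7402 at 20 and 40 µM. They were incubated with […] acridine orange for 15 min, washed with PBS, and acidic vesicles were imaged by inverted fluorescence microscopy.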

[3] = test system: MCF7; test: Induction of cell cycle arrest in human MCF7 cells assessed as accumulation at G2/M phase at 10 uM after 72 hrs by PI staining-based flow cytometric analysis (reference value: 19.85%); format: functional
[4] = test system: MCF7; test: Induction of cell cycle arrest in human MCF7 cells assessed as accumulation at S phase at 10 uM after 48 hrs by PI staining-based flow cytometric analysis (reference value: 27.09%); format: functional
[5] = test system: MCF7; test: Induction of cell cycle arrest in human MCF7 cells assessed as accumulation at S phase at 10 uM after 24 hrs by PI staining-based flow cytometric analysis (reference value: 27.09%); format: functional
[6] = test system: MCF7; test: Induction of cell cycle arrest in human MCF7 cells assessed as accumulation at G0/G1 phase at 10 uM after 24 hrs by PI staining-based flow cytometric analysis (reference value: 50.76%); format: functional
[7] = test system: MCF7; test: Induction of apoptosis in human MCF7 cells assessed as accumulation at subG1 phase at 10 uM after 72 hrs by PI staining-based flow cytometric analysis (reference value: 2.98%); format: functional
[8] = test system: MCF7; test: Induction of apoptosis in human MCF7 cells assessed as accumulation at subG1 phase at 10 uM after 48 hrs by PI staining-based flow cytometric analysis (reference value: 2.98%); format: functional
[9] = test system: MCF7; test: Induction of apoptosis in human MCF7 cells assessed as accumulation at subG1 phase at 10 uM after 24 hrs by PI staining-based flow cytometric analysis (reference value: 2.98%); format: functional
[10] = Cytotoxicity against human Bel7402 cells after 3 days by MTT assay; format: functional, cell-based; conditions: Bel-7402, 72 h
Method in brief: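 MCF-7, HeLa and BEL-7402 cells were grown in RPMI 1640 with 10% heat-inactivated FBS, 1 mM glutamine and penicillin/streptomycin at 37 °C under 5% CO2. They were exposed to compound for 3 days, then read by MTT at 570 nm. Viability was taken as treated/control absorbance, and IC50 was derived from it. Values are mean SD of three independent experiments.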

[11] = test system: Bel-7402; test: Induction of autophagy in human Bel7402 cells assessed as increase in LC3-2 level at 20 and 40 uM after 48 hrs by Western blot analysis; format: functional, cell-based; method in brief: as §1
[12] = test system: Bel-7402; test: Induction of autophagy in human Bel7402 cells assessed as autophagic cell formation at 40 uM after 72 hrs by MDC staining-based flow cytometric analysis (reference value: 3.94%); format: functional
[13] = test system: HeLa; test: Induction of autophagy in human HeLa cells assessed as autophagic cell formation at 40 uM after 72 hrs by MDC staining-based flow cytometric analysis (reference value: 1.92%); format: functional
[14] = test system: Bel-7402; test: Induction of cell cycle arrest in human Bel7402 cells assessed as accumulation at G0/G1 phase at 20 uM after 72 hrs by PI staining-based flow cytometric analysis (reference value: 49.44%); format: functional
[15] = test system: HeLa; test: Induction of cell cycle arrest in human HeLa cells assessed as accumulation at G2/M phase at 20 uM after 72 hrs by PI staining-based flow cytometric analysis (reference value: 25.44%); format: functional

SMILES: Cc1ccc(S(=O)(=O)N[C@H](Cc2ccccc2)C(=O)OC[C@H](Cc2ccccc2)NC(=O)c2ccccc2)cc1
- Activity [1]: Active
- Activity [2]: Active
- Activity [3]: 20.07%
- Activity [4]: 28.07%
- Activity [5]: 24.98%
- Activity [6]: 52.57%
- Activity [7]: 3.76%
- Activity [8]: 3.22%
- Activity [9]: 3.38%
- IC50 [10]: 12.5 µM
- Activity [11]: Active
- Activity [12]: 48.25%
- Activity [13]: 49.37%
- Activity [14]: 45.89%
- Activity [15]: 21.52%
